Measured values reported in paper PMC9301648 (ACS Omega, 2022).

Experiments:
[1] = test system: human coronavirus (HCoV) 229E; experiment: cytopathic effect; type: cell-based; settings: for inhibition at 25 µM: unidentified human coronavirus, MRC5, read-out: normalized inhibition % (25 μM); for inhibition of HCoV 229E in words: 25 μM, MRC5 cells
Outline: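 MRC5 cells were seeded at 20,000 cells/well and grown overnight at 37 °C, 5% CO₂. Test compound diluted in assay medium was added, then HCoV 229E diluted in assay medium; final DMSO 0.5%. CPE was read by CellTiter Glo. Protection at each concentration was normalized to virus-only control. Screen at 25 μM; EC50 from full dose–response by four-parameter variable-slope nonlinear regression.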

[2] = cytotoxicity toward MRC5 cells, same conditions without virus infection; type: cell-based; settings: human
Outline: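 Run in parallel with the antiviral CPE assay under identical conditions without virus infection. MRC5 cells were seeded at 20,000 cells/well and cultured overnight at 37 °C, 5% CO₂. Test compound diluted in assay medium was added; final DMSO 0.5%. Viability was read by CellTiter Glo. Single-point at 25 μM; CC50 by four-parameter log(inhibitor) vs response variable-slope regression.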

## CC1(C)OC[C@@]2(C)[C@H]3CC[C@@H]4CN(Cc5ccc([N+](=O)[O-])cc5)[C@@H](C5=CCOC5=O)C[C@H]4[C@]3(C)CC[C@H]2O1 [9h, 3-((4aR,4bS,6aS,9R,10aR,10bS,12aR)-2,2,4a,10b-Tetramethyl-8-(4-nitrobenzyl)tetradecahydro-4H-[1,3]dioxino[5′,4′:3,4]benzo[1,2-f]isoquinolin-9-yl)furan-2(5H)-one]
[1]
  inhibition at 25 µM: 102%
[2]
  cytotoxicity at 3 days, 25 µM: -4.7%

## CC(=O)OC[C@@]1(C)[C@H]2CC[C@@H]3CN(CCC(C)C)[C@@H](C4=CCOC4=O)C[C@H]3[C@]2(C)CC[C@H]1OC(C)=O [4v, ((2R,4aS,6aS,7R,8R,10aS,10bR)-8-Acetoxy-3-isopentyl-7,10a-dimethyl-2-(2-oxo-2,5-dihydrofuran-3-yl)tetradecahydrobenzo[f]isoquinolin-7-yl)methyl Acetate]
[1]
  inhibition at 25 µM: 102%
[2]
  cytotoxicity at 3 days, 25 µM: 3.2%

## CC(=O)OC[C@@]1(C)[C@H]2CC[C@@H]3CN(Cc4cccs4)[C@@H](C4=CCOC4=O)C[C@H]3[C@]2(C)CC[C@H]1OC(C)=O [4p, ((2R,4aS,6aS,7R,8R,10aS,10bR)-8-Acetoxy-7,10a-dimethyl-2-(2-oxo-2,5-dihydrofuran-3-yl)-3-(thiophen-2-ylmethyl)tetradecahydrobenzo[f]isoquinolin-7-yl)methyl Acetate]
[1]
  inhibition of HCoV 229E in words: weak inhibition effect
  inhibition at 25 µM: 26.9%
[2]
  cytotoxicity at 3 days, 25 µM: 4.2%

## CC(=O)OC[C@@]1(C)[C@H]2CC[C@@H]3CN(C4CCCCCC4)[C@@H](C4=CCOC4=O)C[C@H]3[C@]2(C)CC[C@H]1OC(C)=O [4y, ((2R,4aS,6aS,7R,8R,10aS,10bR)-8-Acetoxy-3-cycloheptyl-7,10a-dimethyl-2-(2-oxo-2,5-dihydrofuran-3-yl)tetradecahydrobenzo[f]isoquinolin-7-yl)methyl Acetate]
[1]
  inhibition at 25 µM: 135%
[2]
  CC50 at 3 days: > 100 µM
  cytotoxicity at 3 days, 25 µM: -18.2%

## CC1(C)OC[C@@]2(C)[C@H]3CC[C@@H]4CN(Cc5ccc(C(C)(C)C)cc5)[C@@H](C5=CCOC5=O)C[C@H]4[C@]3(C)CC[C@H]2O1 [9g, 3-((4aR,4bS,6aS,9R,10aR,10bS,12aR)-8-(4-(tert-Butyl)benzyl)-2,2,4a,10b-tetramethyltetradecahydro-4H-[1,3]dioxino[5′,4′:3,4]benzo[1,2-f]isoquinolin-9-yl)furan-2(5H)-one]
[1]
  inhibition at 25 µM: 103%
[2]
  cytotoxicity at 3 days, 25 µM: -0.2%

## C[C@@]12COCO[C@@H]1CC[C@]1(C)[C@@H]2CC[C@@H]2CN(Cc3cccs3)[C@@H](C3=CCOC3=O)C[C@H]21 [10d, 3-((4aR,4bS,6aS,9R,10aR,10bS,12aR)-4a,10b-Dimethyl-8-(thiophen-2-ylmethyl)tetradecahydro-4H-[1,3]dioxino[5′,4′:3,4]benzo[1,2-f]isoquinolin-9-yl)furan-2(5H)-one]
[1]
  inhibition at 25 µM: 58.6%
[2]
  cytotoxicity at 3 days, 25 µM: -13.4%

## CC(=O)OC[C@@]1(C)[C@H]2CC[C@@H]3CN(Cc4ccc(O)cc4)[C@@H](C4=CCOC4=O)C[C@H]3[C@]2(C)CC[C@H]1OC(C)=O [4j, ((2R,4aS,6aS,7R,8R,10aS,10bR)-8-Acetoxy-3-(4-hydroxybenzyl)-7,10a-dimethyl-2-(2-oxo-2,5-dihydrofuran-3-yl)tetradecahydrobenzo[f]isoquinolin-7-yl)methyl Acetate]
[1]
  inhibition at 25 µM: 55.6%
[2]
  cytotoxicity at 3 days, 25 µM: -5.2%

## CC(=O)OC[C@@]1(C)[C@H]2CC[C@@H]3CN(Cc4cccc(Cl)c4)[C@@H](C4=CCOC4=O)C[C@H]3[C@]2(C)CC[C@H]1OC(C)=O [4m, ((2R,4aS,6aS,7R,8R,10aS,10bR)-8-Acetoxy-3-(3-chlorobenzyl)-7,10a-dimethyl-2-(2-oxo-2,5-dihydrofuran-3-yl)tetradecahydrobenzo[f]isoquinolin-7-yl)methyl Acetate]
[1]
  inhibition at 25 µM: 130%
[2]
  CC50 at 3 days: > 100 µM
  cytotoxicity at 3 days, 25 µM: -13.2%

## CC(=O)OC[C@@]1(C)[C@H]2CC[C@@H]3CN(Cc4cccc5ccccc45)[C@@H](C4=CCOC4=O)C[C@H]3[C@]2(C)CC[C@H]1OC(C)=O [4q, ((2R,4aS,6aS,7R,8R,10aS,10bR)-8-Acetoxy-7,10a-dimethyl-3-(naphthalen-1-ylmethyl)-2-(2-oxo-2,5-dihydrofuran-3-yl)tetradecahydrobenzo[f]isoquinolin-7-yl)methyl Acetate]
[1]
  inhibition at 25 µM: 121%
[2]
  cytotoxicity at 3 days, 25 µM: -14.7%

## CC(=O)OC[C@@]1(C)[C@H]2CC[C@@H]3CN(Cc4ccc(C(F)(F)F)cc4)[C@@H](C4=CCOC4=O)C[C@H]3[C@]2(C)CC[C@H]1OC(C)=O [4h, ((2R,4aS,6aS,7R,8R,10aS,10bR)-8-Acetoxy-7,10a-dimethyl-2-(2-oxo-2,5-dihydrofuran-3-yl)-3-(4-(trifluoromethyl)benzyl)tetradecahydrobenzo[f]isoquinolin-7-yl)methyl Acetate]
[1]
  inhibition at 25 µM: 119%
[2]
  cytotoxicity at 3 days, 25 µM: -5.4%

## CC(=O)OC[C@@]1(C)[C@H]2CC[C@@H]3CN(C4CCCC4)[C@@H](C4=CCOC4=O)C[C@H]3[C@]2(C)CC[C@H]1OC(C)=O [4w, ((2R,4aS,6aS,7R,8R,10aS,10bR)-8-Acetoxy-3-cyclopentyl-7,10a-dimethyl-2-(2-oxo-2,5-dihydrofuran-3-yl)tetradecahydrobenzo[f]isoquinolin-7-yl)methyl Acetate]
[1]
  inhibition at 25 µM: 11.3%
[2]
  cytotoxicity at 3 days, 25 µM: -4.5%

## Cc1ccc(CN2C[C@H]3CC[C@@H]4[C@]5(C)COC(C)(C)O[C@@H]5CC[C@@]4(C)[C@@H]3C[C@@H]2C2=CCOC2=O)cc1 [9f, 3-((4aR,4bS,6aS,9R,10aR,10bS,12aR)-2,2,4a,10b-Tetramethyl-8-(4-methylbenzyl)tetradecahydro-4H-[1,3]dioxino[5′,4′:3,4]benzo[1,2-f]isoquinolin-9-yl)furan-2(5H)-one]
[1]
  inhibition of HCoV 229E in words: good inhibition
  inhibition at 25 µM: 100%
[2]
  CC50 at 3 days: > 100 µM
  cytotoxicity at 3 days, 25 µM: -1.6%

## CC(=O)OC[C@@]1(C)[C@H]2CC[C@@H]3CN(Cc4ccccc4)[C@@H](C4=CCOC4=O)C[C@H]3[C@]2(C)CC[C@H]1OC(C)=O [4a, ((2R,4aS,6aS,7R,8R,10aS,10bR)-8-Acetoxy-3-benzyl-7,10a-dimethyl-2-(2-oxo-2,5-dihydrofuran-3-yl)tetradecahydrobenzo[f]isoquinolin-7-yl)methyl Acetate]
[1]
  inhibition at 25 µM: 66.8%
[2]
  cytotoxicity at 3 days, 25 µM: 15.5%

## CCCN1C[C@H]2CC[C@@H]3[C@](C)(COC(C)=O)[C@H](OC(C)=O)CC[C@@]3(C)[C@@H]2C[C@@H]1C1=CCOC1=O [4r, ((2R,4aS,6aS,7R,8R,10aS,10bR)-8-Acetoxy-7,10a-dimethyl-2-(2-oxo-2,5-dihydrofuran-3-yl)-3-propyltetradecahydrobenzo[f]isoquinolin-7-yl)methyl Acetate]
[1]
  inhibition at 25 µM: 51.4%
[2]
  cytotoxicity at 3 days, 25 µM: -5.6%

## CC(=O)OC[C@@]1(C)[C@H]2CC[C@@H]3CN(Cc4ccco4)[C@@H](C4=CCOC4=O)C[C@H]3[C@]2(C)CC[C@H]1OC(C)=O [4o, ((2R,4aS,6aS,7R,8R,10aS,10bR)-8-Acetoxy-3-(furan-2-ylmethyl)-7,10a-dimethyl-2-(2-oxo-2,5-dihydrofuran-3-yl)tetradecahydrobenzo[f]isoquinolin-7-yl)methyl Acetate]
[1]
  inhibition of HCoV 229E in words: weak inhibition effect
  inhibition at 25 µM: 58.4%
[2]
  cytotoxicity at 3 days, 25 µM: -4.5%

## C[C@]1(CO)[C@H]2CC[C@@H]3CN(Cc4ccccc4)[C@@H](C4=CCOC4=O)C[C@H]3[C@]2(C)CC[C@H]1O [11a, 3-((2R,4aS,6aS,7R,8R,10aS,10bR)-3-Benzyl-8-hydroxy-7-(hydroxymethyl)-7,10a-dimethyltetradecahydrobenzo[f]isoquinolin-2-yl)furan-2(5H)-one]
[1]
  inhibition at 25 µM: 39.7%
[2]
  cytotoxicity at 3 days, 25 µM: -4.8%

## CC(=O)OC[C@@]1(C)[C@H]2CC[C@@H]3CN(Cc4ccc(F)c(Cl)c4)[C@@H](C4=CCOC4=O)C[C@H]3[C@]2(C)CC[C@H]1OC(C)=O [4n, ((2R,4aS,6aS,7R,8R,10aS,10bR)-8-Acetoxy-3-(3-chloro-4-fluorobenzyl)-7,10a-dimethyl-2-(2-oxo-2,5-dihydrofuran-3-yl)tetradecahydrobenzo[f]isoquinolin-7-yl)methyl Acetate]
[1]
  inhibition at 25 µM: 102%
[2]
  cytotoxicity at 3 days, 25 µM: -4.9%

## CC(=O)OC[C@@]1(C)[C@H]2CC[C@@H]3CN(Cc4ccc(Br)cc4)[C@@H](C4=CCOC4=O)C[C@H]3[C@]2(C)CC[C@H]1OC(C)=O [4d, ((2R,4aS,6aS,7R,8R,10aS,10bR)-8-Acetoxy-3-(4-bromobenzyl)-7,10a-dimethyl-2-(2-oxo-2,5-dihydrofuran-3-yl)tetradecahydrobenzo[f]isoquinolin-7-yl)methyl Acetate]
[1]
  inhibition at 25 µM: 110%
[2]
  cytotoxicity at 3 days, 25 µM: -3%

## C=C1CC[C@@H]2[C@](C)(CO)[C@H](O)CC[C@@]2(C)[C@@H]1C/C=C1/C(=O)OC[C@H]1O [andrographolide 1, andrographolide, reference compound]
[1]
  inhibition at 25 µM: 34.8%
[2]
  cytotoxicity at 3 days, 25 µM: 23.6%

## CC(=O)OC[C@@]1(C)[C@H]2CC[C@@H]3CN(Cc4ccccc4F)[C@@H](C4=CCOC4=O)C[C@H]3[C@]2(C)CC[C@H]1OC(C)=O [4l, ((2R,4aS,6aS,7R,8R,10aS,10bR)-8-Acetoxy-3-(2-fluorobenzyl)-7,10a-dimethyl-2-(2-oxo-2,5-dihydrofuran-3-yl)tetradecahydrobenzo[f]isoquinolin-7-yl)methyl Acetate]
[1]
  inhibition at 25 µM: 148%
[2]
  CC50 at 3 days: > 100 µM
  cytotoxicity at 3 days, 25 µM: -19.5%
